In the library only some 3.7% were active in any assay of this set; here they are far more common.
KCNK9 inh: KCNK9 potassium channel inhibitors, primary screen, HEK293 cells, thallium flux; B-score at 10 µM; Potassium channel subfamily K member 9 (Homo sapiens), Q9NPC2; AID 488922, 2010; FluxOR thallium flux fluorescence; hits give low values; 310,000 compounds, 1.2% hits;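 active = ratio B-score over 3 SD below the library mean, with starting fluorescence within 5 SD of its mean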;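 also: negative B-score means less thallium flux so channel inhibition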
KCNK3 block: human KCNK3 channel inhibitors, primary screen, CHO cells, FluxOR thallium flux, B-score; Potassium channel subfamily K member 3 (Homo sapiens), O14649; FluxOR fluorescence; hits give low values; B-score at 10 µM; 340,000 compounds, 0.84% hits; AID 602410, 2012;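 active = B-score under library mean minus 4 SD, starting fluorescence ratio at most library mean plus 5 SD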;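 also: more negative B-score means stronger inhibition of thallium flux through KCNK3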
Target sequence (O14649 whole entry, looked up): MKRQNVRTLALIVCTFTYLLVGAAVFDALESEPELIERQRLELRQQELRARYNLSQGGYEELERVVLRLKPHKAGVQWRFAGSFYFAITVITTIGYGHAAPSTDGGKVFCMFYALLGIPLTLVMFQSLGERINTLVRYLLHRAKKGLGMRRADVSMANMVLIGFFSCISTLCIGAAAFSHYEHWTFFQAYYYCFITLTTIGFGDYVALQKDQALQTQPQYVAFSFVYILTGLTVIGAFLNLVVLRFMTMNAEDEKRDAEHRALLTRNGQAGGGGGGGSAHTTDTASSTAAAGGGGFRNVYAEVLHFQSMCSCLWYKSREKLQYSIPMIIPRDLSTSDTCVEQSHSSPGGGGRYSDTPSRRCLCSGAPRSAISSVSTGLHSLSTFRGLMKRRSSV
Kir21 block: inhibitors of mouse Kir2.1 inward-rectifier potassium channel; Inward rectifier potassium channel 2 (Mus musculus), P35561; HEK293-Kir2.1, FluxOR thallium flux fluorescence; hits give low values; B-score at 10 µM; 310,000 compounds, 0.85% hits; AID 1672, 2009;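 active = fluorescence ratio B-score at or below minus 3 SD of library scores, with starting-brightness B-score within 2 SD, cut at about -4.2 in these data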;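 also: channel flux triggered by added potassium and thallium sulfate stimulus; B-score of peak minus minimum fluorescence over baseline after thallium stimulus; more negative B-score means stronger Kir2.1 block with less thallium influx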
KCNQ1 block: inhibitors of human KCNQ1 channel, primary screen, cell-based, thallium flux, high-throughput; CHO-K1 KCNQ1, FluxOR thallium flux fluorescence; hits give high values; B-score at 10 µM; 310,000 compounds, 1.3% hits; AID 2642, 2010;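 active = compounds whose thallium flux B-score, printed positive for inhibition, exceeds three library SD while starting fluorescence stays within three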;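 also: channel opened by potassium depolarization with thallium stimulus after 20 min compound exposure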
hERG protect: hERG rescue from dofetilide block, primary screen, cell-based, CHO-hERG, FluxOR thallium flux, dofetilide IC70; dofetilide IC70 present; 310,000 compounds, 0.51% hits; activation (rescue from dofetilide block), less the hit threshold, % at 10 µM; AID 1511, 2009;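 active = activation above the mean of controls blocked by dofetilide plus 5 SD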;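 also: thallium influx through hERG after potassium depolarization seen as dye fluorescence rise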
KCNQ1 act: potentiators or activators of KCNQ1 channel, primary screen, cell-based, thallium flux, high-throughput. Potassium voltage-gated channel subfamily KQT member 1 (Homo sapiens), P51787. CHO-K1 KCNQ1, thallium flux FluxOR fluorescence; hits give high values. B-score at 10 µM. 310,000 compounds, 0.35% hits. AID 2648, 2010;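 active = fluorescence ratio B-score, a plate-corrected score, at least three library SD, with initial intensity B-score within 5 SD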
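Medium – assay buffer, equal DMSO in all wells · Material – CHO-K1 cell line with stable KCNQ1 potassium channel expression · Signal – kinetic FluxOR thallium fluorescence, 10-s 1-Hz baseline, 110-s post-stimulus read · Compound – single concentration per compound, DMSO matched to controls · Schedule – 37 °C overnight plating, 90-min dark dye load, 20-min compound pretreatment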
* marks the source's active call; other numbers are inactive results; i = inactive; nt = no result shown.

SMILES	KCNK9 inh	KCNK3 block	Kir21 block	KCNQ1 block	hERG protect	KCNQ1 act
O=[N+]([O-])c1ccc(N/N=C/C=C/c2ccco2)cc1	-7.18*	i	0.48	i	-6.2	i
CCN(CC)c1ncnc2scc(C3COc4ccccc4O3)c12 (stereo unspecified)	-7.62*	i	-1.75	i	-9.6	i
OC(CNC1CCCCC1)COCCOc1ccc(Br)cc1 (stereo unspecified)	i	i	-4.27*	i	-10.9	i
O=C1N=C(N2CCC(Cc3ccccc3)CC2)S/C1=C/c1cn[nH]c1-c1ccccc1	i	i	2.07	9*	-8.1	i
Cc1ccc(CN2CCC(C(=O)Nc3cccc(-c4cccc(F)c4)c3)CC2)o1	i	i	-5.14*	i	-16.6	i
CN1CCN(C2=Cc3ccccc3Sc3cc(F)ccc32)CC1	i	i	-8.43*	i	-22.9	i
Cc1ccc(OCCCCCCN2CCNCC2)c(Br)c1	i	i	-5.63*	i	-4.9	i
O=S(=O)(Nc1nc2ccccc2nc1Nc1ccc2c(c1)OCCO2)c1cccs1	i	i	0.98	12*	0.6	i
OCCNCCOc1ccccc1F	i	i	0.43	i	-2.5	i
CC(C)[C@H](NC(=O)c1ccccc1)C(=O)NCCc1ccccc1	i	i	-1.24	i	-4.7	i
CCCN(CC(=O)Nc1cc(Cl)ccc1Cl)C(=O)/C=C/c1cc(OC)ccc1OC	nt	-8.72*	nt	nt	nt	nt
Cc1nnnn1/C(=C\c1ccccc1)C(=O)OCC(=O)Nc1cccc(S(=O)(=O)N(C)C)c1	nt	i	nt	nt	nt	nt
Cc1noc(C)c1NC(=O)Nc1ccc2c(c1)CC(=O)N([C@@H](C)CO)C[C@@H](C)[C@@H](CN(C)C(=O)Nc1cccc3ccccc13)O2	nt	i	nt	nt	nt	nt
CC(Oc1ccccc1)C(=O)N1CCN(c2ccc(N3CCCCC3)nn2)CC1 (stereo unspecified)	i	i	-0.67	i	-13.9	i
Cn1c(SCC(=O)N2CCCCCC2)nc2c(c1=O)SCC2	i	i	1.82	i	-9.2	i
COc1ccc(NC(=O)c2cccc(OC(F)F)c2)cc1Cl	i	i	-0.43	i	-7.5	i
CCOc1cc(CNCCO)cc(Br)c1OCc1ccc(Cl)cc1	i	i	-17.8*	i	-22.7	i
Cc1ccc(S(=O)(=O)c2c(N)n(NC(=O)c3ccco3)c3nc4ccccc4nc23)cc1	i	i	-0.96	i	-4.2	i
Cc1cccc(N(CC(=O)NC(C)C)C(=O)CCC(=O)Nc2nccs2)c1	i	i	-0.01	i	-1.4	i
CCOC(=O)c1sc2nc(CC(=O)OC)nc(NCCN(CC)CC)c2c1C	i	i	0.76	i	-6.9	i
Cn1c(=O)oc2cc(S(=O)(=O)CCC(=O)N3CCN(c4ccccc4F)CC3)ccc21	i	i	-2.31	i	-2.7	i
CCOc1cccc(C(=O)Nc2cccc(-c3nnc(-c4ccc(C)cc4)o3)c2)c1	i	i	0.46	i	-10.1	i
N#Cc1c(C(F)(F)F)cc(=O)[nH]c1SCC(=O)O	i	i	0.04	i	-5.9	i
COc1ccc(/C=C2\Sc3ccc(C(=O)NCCN4CCCCCC4)cc3N(C)C2=O)cc1	i	i	-3.32	9*	-19.4	i
CC[C@H](C)[C@H](NC(N)=O)C(=O)NCCc1ccc(Cl)cc1Cl	i	i	0.48	i	-4.0	i
SMILES	KCNK9 inh	KCNK3 block	Kir21 block	KCNQ1 block	hERG protect	KCNQ1 act
COc1ccc(NC(=O)CSc2nc3nc(-c4cccs4)cc(C(F)(F)F)c3c(=O)[nH]2)c(OC)c1	i	i	0.12	9*	-5.1	i
COc1ccc(C(C(=O)NC(C)(C)C)N(C(=O)CCC(=O)Nc2cc(C)on2)c2cccc(F)c2)cc1 (stereo unspecified)	i	i	0.08	i	7.1*	24*
CN(C1CCCCC1)S(=O)(=O)c1cn(C)c(=O)n(C)c1=O	nt	i	nt	nt	nt	nt
CCN(CC)CCN(C(=O)c1cc2ccccc2cc1OC)c1nc2ccc(OC)cc2s1	i	i	0.45	9*	-22.3	i
O=S(=O)(Nc1ccc(-n2cccc2)cc1)c1ccc(Cl)cc1Cl	i	i	0.63	i	-8.3	i
COc1cc(-c2nnc(SCC(=O)Nc3ccc(C(=O)O)cc3)o2)cc(OC)c1OC	nt	i	nt	nt	nt	nt
COC(=O)c1c(C)nc(C)c(C(=O)OC)c1-c1cccs1	i	i	-0.7	i	8.1*	i
COC(=O)NCC(C)OC(=O)Nc1cccc(Cl)c1 (stereo unspecified)	i	i	-0.46	i	-8.4	i
CCOC(=O)c1n[nH]n2c1nc(=S)c1ccccc12	i	i	-1.1	i	23.3*	34*
COCc1c(C(=O)NCCOc2ccc(Cl)cc2)oc2ccccc12	nt	-8.89*	nt	nt	nt	nt
O=C(c1cccs1)N1N=C(c2ccccc2)CC1c1ccccc1 (stereo unspecified)	-7.2*	i	0.41	i	-4.5	i
Nc1ccc(Oc2ccc3nc(-c4ccccc4)c(-c4ccccc4)nc3c2)cc1	i	i	-0.95	i	-9.6	i
c1ccc(COc2cccc(CNCc3cccnc3)c2)cc1	i	i	-0.48	i	-10.6	i
Cc1cccn2c(/C=N/OCc3ccc(F)cc3)c(-c3ccc(Cl)cc3)nc12	-7.77*	i	-0.57	i	-10.9	i
CC(/C=N/n1c(-c2ccc(Cl)cc2)n[nH]c1=S)=C\c1ccco1	i	i	0.8	i	2.5	9*
Cc1ccc(CNCC(O)(c2ccccc2)c2ccc(F)cc2)cc1 (stereo unspecified)	i	i	-8.95*	i	-14.5	i
OC1CCCN(c2c3c(nc4cc(-c5cccc(F)c5)nn24)CCCC3)C1 (stereo unspecified)	i	i	1.46	i	-17.2	i
CN1C(=O)/C(=N\OC(=O)c2cccc3ccccc23)c2ccccc21	i	i	0.54	i	11.5*	18*
